Bioassay records from PubChem.
MrgX1 allo act = positive allosteric modulators of MrgX1, primary screen, HEK293 cells, Fluo-4 calcium flux; Mas-related G-protein coupled receptor member X1 (Homo sapiens), Q96LB2; FDSS; active compounds read high; B-score at 10 µM; actives 0.63% (n = 310,000); AID 588675, 2011;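 active means plate-corrected calcium response at least 3 library SD above typical, normal starting fluorescence, not activating the receptor alone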;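 further: compound read alongside a low EC10 to EC30 dose of BAM8-22 agonist; peak minus trough fluorescence over baseline measured at the second addition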
Target sequence (Q96LB2 whole entry, looked up): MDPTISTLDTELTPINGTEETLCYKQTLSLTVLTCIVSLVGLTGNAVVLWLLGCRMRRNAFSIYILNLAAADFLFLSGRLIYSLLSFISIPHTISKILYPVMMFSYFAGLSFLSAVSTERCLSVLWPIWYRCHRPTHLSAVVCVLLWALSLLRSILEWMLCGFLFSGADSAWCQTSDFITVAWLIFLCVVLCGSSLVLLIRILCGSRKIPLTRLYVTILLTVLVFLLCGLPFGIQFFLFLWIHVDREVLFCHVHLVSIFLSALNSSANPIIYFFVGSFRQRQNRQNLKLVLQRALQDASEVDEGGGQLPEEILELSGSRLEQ
RGS4 inh = RGS4 inhibitors, primary screen, cell-based, HEK293 M3R inducible RGS4, calcium flux. actives 0.45% (n = 310,000). Fluo-4 calcium flux; active compounds read high; triggered by carbachol at its EC20. Regulator of G-protein signaling 4 (Homo sapiens), P49798. B-score at 10 µM;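 active means B-score, a plate-corrected calcium signal, over three deviations above library mean, with baseline fluorescence within five deviations of library mean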;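 further: RGS4 expression induced by doxycycline in cells with stable M3 receptor; B-score is computed from the integrated fluorescence ratio over baseline after carbachol; higher B-score means a larger calcium signal and so more RGS4 inhibition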
Target sequence (P49798 whole entry, looked up): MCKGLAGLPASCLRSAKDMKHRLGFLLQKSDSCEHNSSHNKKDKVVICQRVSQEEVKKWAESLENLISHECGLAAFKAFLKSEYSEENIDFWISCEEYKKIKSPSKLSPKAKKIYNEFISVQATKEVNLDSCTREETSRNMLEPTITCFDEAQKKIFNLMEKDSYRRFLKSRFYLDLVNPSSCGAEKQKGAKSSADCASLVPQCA
RGS4 act = RGS4 potentiators or activators, primary screen, cell-based, HEK293 M3R inducible RGS4, calcium flux | carbachol calcium flux Fluo4; active compounds read low | B-score at 10 µM | actives 0.92% (n = 310,000);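 active means B-score of the integrated calcium signal more than 4 SD below the library mean, with starting fluorescence not abnormally high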;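 further: negative B-score means reduced calcium response which marks RGS4 activation or potentiation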
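System: HEK293 FlpIn-TREx cells, stable M3R, doxycycline-inducible RGS4. Timing: overnight RGS4 induction, 30 min dye load 37 °C, 20 min compound RT. Also added: carbachol, ECmax concentration. Measured by: Fluo4 fluorescence kinetic imaging of calcium. Evaluation: integrated calcium ratio converted to B score.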
MrgX1 antag = antagonists of human MrgX1 receptor, primary screen, HEK293 cells, Fluo-4 calcium flux; Mas-related G-protein coupled receptor member X1 (Homo sapiens), Q96LB2; BAM8-22 antagonism; active compounds read low; B-score at 10 µM; actives 1.3% (n = 310,000); AID 588676, 2011;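 active means calcium-response B-score plate-corrected more than 3 library SD below zero, starting fluorescence within 5 deviations, no agonist response on first addition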;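 further: peak minus trough fluorescence over baseline after final BAM8-22 challenge near maximal dose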
MrgX1 agonist = agonists of human MrgX1 receptor, primary screen, HEK293 cells, Fluo-4 calcium flux; Fluo-4 calcium fluorescence, agonist mode; active compounds read high; B-score at 10 µM; actives 0.44% (n = 310,000); AID 588627, 2011;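 active means calcium response B-score plate-corrected fluorescence ratio at least 3 library SD, with starting fluorescence B-score inside 5 SD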
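Test system: HEK293 cells stably expressing human MrgX1 receptor; Input: fifteen thousand cells per well; Dosing: compound delivered in addition one of three; Schedule: overnight seeding, then 1 h dark dye loading; Technique: Fluo-4 NW calcium fluorescence; Measure: B-scored fluorescence response ratio; Controls: positive and negative controls per plate.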
Starred values were filed as active, the others as inactive; i = inactive; x = not tested or not shown. Most compounds without a hit are left out; they make up all but 3.5% or so of the library.

SMILES | MrgX1 allo act | RGS4 inh | RGS4 act | MrgX1 antag | MrgX1 agonist
O=C(c1ccc(Cl)cc1)N1CCN(c2cc(=O)[nH]nc2-c2ccccc2)CC1 | i | i | i | i | i
Cc1ccc2cc(C#N)c(N3CCCN(S(=O)(=O)c4ccc(F)cc4)CC3)nc2c1 | i | i | i | i | i
S=C(NCCc1ccncc1)Nc1cccc2ccccc12 | i | i | i | i | i
Clc1ccc(OCc2nnc(SCc3nnc(-c4ccccc4)o3)o2)c(Cl)c1 | i | i | -9.7* | i | i
COc1cc(/C=C(\C#N)C(=O)NC2CCCCC2)ccc1OCc1ccc(C(=O)O)cc1 | 7.6* | i | i | i | i
CC(C)Oc1ccc(N2CC(C(=O)Nc3ccccn3)CC2=O)cc1 (configuration not stated) | i | i | i | i | i
Cc1cccc(NC(=S)NC(=O)c2oc3ccccc3c2C)n1 | i | i | i | i | i
O=C(C(=O)N1CC=C(c2ccccc2)CC1)c1c[nH]c2ccccc12 | i | i | i | i | i
Cc1ccc(S(=O)(=O)N2CCN(C)CC2)cc1[N+](=O)[O-] | i | i | i | -4.9* | i
COc1ccc(-c2nc3ccccc3c(=O)n2CCOc2ccc(C)cc2C)cc1 | i | i | i | i | i
Cc1cc(/C=C2/NC(=O)NC2=O)c(C)n1-c1ccncc1 | 6.7* | i | i | i | i
O=C(Cn1c2ccccc2c2nc3n(c(=O)c21)CCS3)N1CCCC1 | i | i | i | i | i
COc1cccc(/C=C/C(=O)OCC(=O)c2ccc3c(c2)NC(=O)CO3)c1OC | 11* | i | i | i | i
Cc1nn(-c2ccc(Cl)cc2)c(Cl)c1/C=N/NC(=O)c1ccc(NS(=O)(=O)c2cccs2)cc1 | 13* | i | i | i | i
COc1ccc(C(=O)C2CCCN(S(=O)(=O)C(C)C)C2)c(C)c1 (configuration not stated) | i | i | -7.6* | i | i
CCCc1nc2ccccc2c(=O)n1NC(=O)c1c(O)c2cccc3c2n(c1=O)CCC3 | i | i | i | -5.7* | i
CCSc1nnc(NC(=O)CSc2nc3c(c(=O)n2-c2ccccc2OC)SCC3)s1 | i | i | i | i | i
CC(C)Sc1cc(N2CCCC2)nc(-c2ccccc2Cl)n1 | i | i | i | i | i
CCc1ccc2c(CN3CCc4ccccc43)cc(=O)oc2c1 | i | i | i | i | 38*
O=C(COC(=O)c1ccc(-c2ccc([N+](=O)[O-])cc2)o1)NC(=O)NC12CC3CC(CC(C3)C1)C2 | i | i | i | i | i
OCCC1CN(Cc2nc(-c3ccccc3)cs2)CCN1C1CCCC1 (configuration not stated) | i | i | -7.2* | i | i
CCn1c(C)nc2cc(C(=O)N/N=C/c3ccccc3C)ccc21 | i | i | i | i | i
CS/C(=N\S(=O)(=O)c1ccccc1)c1ccccc1 | i | i | i | i | i
CN(c1ccccc1)c1nc(N)c([N+](=O)[O-])c(Nc2ccccc2F)n1 | i | i | i | i | i
COc1ccc(CCN(C(=O)c2snc(C(N)=O)c2N)C(C(=O)NCC2CCCO2)c2ccc(F)cc2)cc1OC (configuration not stated) | x | i | i | x | x
SMILES | MrgX1 allo act | RGS4 inh | RGS4 act | MrgX1 antag | MrgX1 agonist
CCN1CCCC1CNC(=O)c1ccc(Sc2ccccc2Cl)c([N+](=O)[O-])c1 (configuration not stated) | i | i | -7.1* | i | i
Cn1c(SCC(=O)NNC(=O)Nc2ccc(Cl)cc2)nnc1-c1ccccc1 | i | i | i | i | i
C=CCn1c(=O)/c(=C/c2ccc(O)cc2)s/c1=C(/C#N)c1nnc2n1CCCCC2 | i | x | x | i | 36*
Cc1cccc(-c2cc(C(=O)Nc3ccc4c(c3)OCCO4)c3ccccc3n2)c1 | i | i | -7.2* | i | i
COc1cc(S(=O)(=O)NCc2ccccn2)c(OC)cc1Cl | i | i | i | i | i
Cc1ccc(-c2nnn(CC(=O)NCCc3ccc4c(c3)OCO4)n2)cc1 | i | i | i | i | i
COc1cc(OC)c(NC(=S)Nc2cc(Cl)cc(Cl)c2)cc1Cl | i | i | i | -4.7* | i
COc1ccc(N2CCN(Cc3cc(=O)c(OCC(=O)Nc4ccccc4)co3)CC2)cc1 | i | i | i | i | i
c1ccc2c3c(c(CN4CCCCC4)cc2c1)COC3 | i | i | i | i | i
COc1ccc(C2=NOC(Cn3c(Cc4ccc(Cl)cc4)nc4c3c(=O)n(C)c(=O)n4C)C2)cc1 (configuration not stated) | i | i | i | i | i
CCOC(=O)c1sc2cc([N+](=O)[O-])cc(SCC(=O)OC)c2c1N | i | i | i | -5.7* | i
CN(C)CC#CCC(O)(c1ccccc1)C1CCCCC1 (configuration not stated) | i | i | i | i | i
Cn1cnnc1SCCC(=O)Nc1ccccc1 | i | i | i | i | i
C/C(=C/C#N)Nc1ccc(C)cc1 | 12* | i | i | i | i
O=C(/C=C/c1cccc(Br)c1)N1CCN(c2ccccn2)CC1 | i | i | i | i | i
CN(C)c1ccc(/C=N/N(CCO)C2=NS(=O)(=O)c3ccccc32)cc1 | i | i | -7.9* | i | i
O=C(Nc1ccc([N+](=O)[O-])cc1)Nc1ccc(Cl)cc1F | i | i | i | -4.9* | i
Cc1cc(/C=C2/SC(=S)N(c3cccc(C(F)(F)F)c3)C2=O)c(C)n1-c1cccnc1 | 16* | i | i | i | i
Cc1ccc2nc(SCC(=O)Nc3cc(C)on3)[nH]c2c1 | i | i | i | i | i
